Assay results published in ChEMBL document CHEMBL4406880, “Design, synthesis, and bioactivity of dihydropyrimidine derivatives as kinesin spindle protein inhibitors” (Bioorg Med Chem, 2019).

Experiments:
Format in all cases: functional
MOLT-4 = assay: Growth inhibition of human MOLT4 cells incubated for 48 hrs by sulforhodamine B assay; details: MOLT-4, 48 h
Outline: (§1)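 NCI-60 five-dose SRB assay in RPMI 1640 with 5% FBS, 37 °C, 5% CO2. Compound given at five tenfold dilutions, 0.01–100 µM, for 48 h. Adherent cells fixed with TCA, suspension cells with 16% final TCA. Bound SRB read at 515 nm and growth calculated against time-zero and untreated controls. GI50 taken from dose–response curves as the concentration giving a 50% decrease in net cell growth.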

HCT-116 = assay: Growth inhibition of human HCT116 cells incubated for 48 hrs by sulforhodamine B assay; details: HCT-116, 48 h
Outline: (§2)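 NCI-60 five-dose mode: five tenfold dilutions (0.01, 0.1, 1, 10, 100 µM) are applied for 48 h to cells in RPMI 1640 with 5% FBS at 37 °C. Endpoint is TCA fixation with sulforhodamine B read at 515 nm. % growth comes from the 0 h and control absorbances. GI50 is the concentration giving a 50% reduction in net cell growth.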

MDA-MB-435 = assay: Growth inhibition of human MDA-MB-435 cells incubated for 48 hrs by sulforhodamine B assay; details: MDA-MB-435, 48 h; outline: as §1
UO-31 = assay: Growth inhibition of human UO31 cells incubated for 48 hrs by sulforhodamine B assay; details: UO-31, 48 h
Outline: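 NCI-60 five-dose SRB assay. Cells were exposed for 48 h to tenfold dilutions of 0.01, 0.1, 1, 10 and 100 µM, in RPMI 1640 with 5% FBS. Plates fixed with TCA at the time of drug addition served as the time-zero reference. GI50 is the concentration giving a 50% reduction in net growth. TGI is total growth inhibition. LC50 is a net 50% loss of the initial cells.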

MDA-MB-468 = assay: Growth inhibition of human MDA-MB-468 cells incubated for 48 hrs by sulforhodamine B assay; details: MDA-MB-468, 48 h; outline: as §1
UACC-257 = assay: Growth inhibition of human UACC257 cells assessed as cell viability at 100 uM incubated for 48 hrs by sulforhodamine B assay; details: UACC-257, 48 h, read-out: Activity
BT-549 = assay: Growth inhibition of human BT549 cells assessed as cell viability at 1 uM incubated for 48 hrs by sulforhodamine B assay; details: BT-549, 48 h, read-out: Activity
A498 [1] = assay: Growth inhibition of human A498 cells assessed as cell viability at 1 uM incubated for 48 hrs by sulforhodamine B assay; details: A498, 48 h, read-out: Activity; outline: as §2
HOP-92 = assay: Growth inhibition of human HOP92 cells assessed as cell viability at 1 uM incubated for 48 hrs by sulforhodamine B assay; details: HOP-92, 48 h, read-out: Activity
EKVX = assay: Growth inhibition of human EKVX cells assessed as cell viability at 1 uM incubated for 48 hrs by sulforhodamine B assay; details: read-out: Activity
SR = assay: Growth inhibition of human SR cells assessed as cell viability at 1 uM incubated for 48 hrs by sulforhodamine B assay; details: read-out: Activity
A498 [2] = assay: Growth inhibition of human A498 cells assessed as cell viability at 0.1 uM incubated for 48 hrs by sulforhodamine B assay; details: A498, 48 h, read-out: Activity; outline: as §2
COLO 205 = assay: Growth inhibition of human COLO205 cells assessed as cell viability at 0.1 uM incubated for 48 hrs by sulforhodamine B assay; details: COLO 205, 48 h, read-out: Activity
HL-60(TB) = assay: Growth inhibition of human HL-60(TB) cells assessed as cell viability at 0.1 uM incubated for 48 hrs by sulforhodamine B assay; details: HL-60, 48 h, read-out: Activity
Outline: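 NCI-60 five-dose assay, SRB end-point, same culture conditions. Compound is tested at tenfold dilutions of 0.01, 0.1, 1, 10 and 100 µM for 48 h at 37 °C, with DMSO/PBS vehicle controls. Percentage growth at each concentration is taken against untreated cells and a time-zero plate. GI50 is 50% net growth decrease, TGI is total growth inhibition, and LC50 is 50% loss of initial cells.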

TK-10 [3] = assay: Growth inhibition of human TK10 cells assessed as cell viability at 0.001 uM incubated for 48 hrs by sulforhodamine B assay relative to control; details: TK-10, 48 h, read-out: Activity
IGROV-1 = assay: Growth inhibition of human IGROV1 cells assessed as cell viability at 0.001 uM incubated for 48 hrs by sulforhodamine B assay relative to control; details: IGROV-1, 48 h, read-out: Activity
M14 = assay: Growth inhibition of human M14 cells assessed as cell viability at 0.001 uM incubated for 48 hrs by sulforhodamine B assay relative to control; details: M14, 48 h, read-out: Activity
SF-268 = assay: Growth inhibition of human SF268 cells assessed as cell viability at 0.001 uM incubated for 48 hrs by sulforhodamine B assay relative to control; details: SF-268, 48 h, read-out: Activity
KM12 = assay: Growth inhibition of human KM12 cells assessed as cell viability at 0.001 uM incubated for 48 hrs by sulforhodamine B assay relative to control; details: KM12, 48 h, read-out: Activity
HCC 2998 = assay: Growth inhibition of human HCC2998 cells assessed as cell viability at 0.001 uM incubated for 48 hrs by sulforhodamine B assay relative to control; details: HCC 2998, 48 h, read-out: Activity
OVCAR-3 = assay: Growth inhibition of human OVCAR3 cells assessed as cell viability at 100 uM incubated for 48 hrs by sulforhodamine B assay; details: OVCAR-3, 48 h, read-out: Activity
NCI/ADR-RES = assay: Growth inhibition of human NCI/ADR-RES cells assessed as cell viability at 100 uM incubated for 48 hrs by sulforhodamine B assay; details: read-out: Activity
CAKI-1 = assay: Growth inhibition of human Caki1 cells assessed as cell viability at 100 uM incubated for 48 hrs by sulforhodamine B assay; details: CAKI-1, 48 h, read-out: Activity
TK-10 [4] = assay: Growth inhibition of human TK10 cells assessed as cell viability at 100 uM incubated for 48 hrs by sulforhodamine B assay; details: TK-10, 48 h, read-out: Activity
[5] = read-out: LC50 (the source's name)
[6] = read-out: pLC50 (the source's name) (converted)

**Q.** With `CC1=C(C(=O)OCc2ccccc2)C(c2ccc3c(c2)OCO3)n2c(nc3ccccc32)N1` (racemic) as the compound, how does the GI50 (MOLT-4; read-out: GI50) read?
**A.** The GI50 was 750 nM.

**Q.** And the CC50 (MOLT-4; [5])?
**A.** The CC50 was greater than 100000 nM.

**Q.** And the TGI (MOLT-4; read-out: TGI)?
**A.** The TGI was greater than 100000 nM.

**Q.** What about the GI50 (MOLT-4; read-out: pGI50 (converted)) of the same compound?
**A.** The GI50 was 759 nM.

**Q.** What about the CC50 (MOLT-4; [6]) of the same compound?
**A.** Its CC50 is greater than 100000 nM.

**Q.** What about the TGI (MOLT-4; read-out: pTGI) of the same compound?
**A.** Its TGI is greater than 100000 nM.

**Q.** What about the GI50 (HCT-116; read-out: GI50) of the same compound?
**A.** Its GI50 is 470 nM.

**Q.** What about the LC50 (HCT-116; read-out: LC50) of the same compound?
**A.** Its LC50 is greater than 100000 nM.

**Q.** What about the TGI (HCT-116; read-out: TGI) of the same compound?
**A.** Its TGI is greater than 100000 nM.

**Q.** What about the GI50 (HCT-116; read-out: pGI50 (converted)) of the same compound?
**A.** The GI50 was 479 nM.

**Q.** What about the LC50 (HCT-116; read-out: pLC50 (converted)) of the same compound?
**A.** The LC50 was greater than 100000 nM.

**Q.** And the TGI (HCT-116; read-out: pTGI)?
**A.** The TGI was greater than 100000 nM.

**Q.** What about the GI50 (MDA-MB-435; read-out: GI50) of the same compound?
**A.** Its GI50 is 80 nM.

**Q.** And the LC50 (MDA-MB-435; read-out: LC50)?
**A.** The LC50 was greater than 100000 nM.

**Q.** What about the TGI (MDA-MB-435; read-out: TGI) of the same compound?
**A.** The TGI was 350 nM.

**Q.** What about the GI50 (MDA-MB-435; read-out: pGI50 (converted)) of the same compound?
**A.** The GI50 was 85.1 nM.

**Q.** And the LC50 (MDA-MB-435; read-out: pLC50 (converted))?
**A.** The LC50 was greater than 100000 nM.

**Q.** What about the TGI (MDA-MB-435; read-out: pTGI (converted)) of the same compound?
**A.** The TGI was 347 nM.

**Q.** And the GI50 (UO-31; read-out: GI50)?
**A.** Its GI50 is 590 nM.

**Q.** And the CC50 (UO-31; [5])?
**A.** Its CC50 is greater than 100000 nM.

**Q.** And the GI50 (UO-31; read-out: pGI50 (converted))?
**A.** Its GI50 is 589 nM.

**Q.** And the CC50 (UO-31; [6])?
**A.** The CC50 was greater than 100000 nM.

**Q.** And the TGI (UO-31; read-out: pTGI (converted))?
**A.** Its TGI is 63100 nM.

**Q.** And the GI50 (MDA-MB-468; read-out: GI50)?
**A.** The GI50 was 270 nM.

**Q.** What about the CC50 (MDA-MB-468; [5]) of the same compound?
**A.** The CC50 was greater than 100000 nM.

**Q.** What about the TGI (MDA-MB-468; read-out: TGI) of the same compound?
**A.** The TGI was greater than 100000 nM.

**Q.** What about the GI50 (MDA-MB-468; read-out: pGI50 (converted)) of the same compound?
**A.** The GI50 was 269 nM.

**Q.** What about the CC50 (MDA-MB-468; [6]) of the same compound?
**A.** Its CC50 is greater than 100000 nM.

**Q.** What about the TGI (MDA-MB-468; read-out: pTGI) of the same compound?
**A.** Its TGI is greater than 100000 nM.

**Q.** What about the viability at 100 µM (UACC-257) of the same compound?
**A.** Its viability at 100 µM is 46%.

**Q.** And the viability at 1 µM (BT-549)?
**A.** Its viability at 1 µM is 49%.

**Q.** What about the viability at 1 µM (A498 [1]) of the same compound?
**A.** The viability at 1 µM was 15%.

**Q.** What about the viability at 1 µM (HOP-92) of the same compound?
**A.** Its viability at 1 µM is 41%.

**Q.** And the viability at 1 µM (EKVX)?
**A.** The viability at 1 µM was 41%.

**Q.** What about the viability at 1 µM (SR) of the same compound?
**A.** The viability at 1 µM was 52%.

**Q.** And the viability at 0.1 µM (A498 [2])?
**A.** The viability at 0.1 µM was 95%.

**Q.** And the viability at 0.1 µM (COLO 205)?
**A.** Its viability at 0.1 µM is 101%.

**Q.** And the viability at 0.1 µM (HL-60(TB))?
**A.** Its viability at 0.1 µM is 97%.

**Q.** What about the viability at 0.001 µM (TK-10 [3]) of the same compound?
**A.** Its viability at 0.001 µM is 92%.

**Q.** And the viability at 0.001 µM (IGROV-1)?
**A.** Its viability at 0.001 µM is 92%.

**Q.** What about the viability at 0.001 µM (M14) of the same compound?
**A.** The viability at 0.001 µM was 93%.

**Q.** And the viability at 0.001 µM (SF-268)?
**A.** Its viability at 0.001 µM is 91%.

**Q.** And the viability at 0.001 µM (KM12)?
**A.** The viability at 0.001 µM was 91%.

**Q.** What about the viability at 0.001 µM (HCC 2998) of the same compound?
**A.** The viability at 0.001 µM was 92%.

**Q.** And the viability at 100 µM (OVCAR-3)?
**A.** The viability at 100 µM was -10%.

**Q.** What about the viability at 100 µM (NCI/ADR-RES) of the same compound?
**A.** The viability at 100 µM was 14%.

**Q.** What about the viability at 100 µM (CAKI-1) of the same compound?
**A.** Its viability at 100 µM is 23%.

**Q.** And the viability at 100 µM (TK-10 [4])?
**A.** The viability at 100 µM was 68%.
